# Bioassay records (PubChem)
# Compounds with a hit are over-represented: about 2.4% of the library has one in this group of screens.
# Rpn11 inh = Rpn11 (PSMD14) deubiquitinase inhibitors, primary screen, biochemical, fluorescence polarization, uHTS; actives 0.59% (n = 360,000); human 26S proteasome, Ub4-pepOG fluorescence polarization; 20S core pre-blocked with epoxomicin; 26S proteasome non-ATPase regulatory subunit 14 (Homo sapiens), O00487; AID 588493, 2011; inhibition, % at 20 µM;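 active = inhibition at 20 µM, scaled to each plate's controls, above about 33%, limit read from the data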
# Target sequence (O00487 whole entry, looked up): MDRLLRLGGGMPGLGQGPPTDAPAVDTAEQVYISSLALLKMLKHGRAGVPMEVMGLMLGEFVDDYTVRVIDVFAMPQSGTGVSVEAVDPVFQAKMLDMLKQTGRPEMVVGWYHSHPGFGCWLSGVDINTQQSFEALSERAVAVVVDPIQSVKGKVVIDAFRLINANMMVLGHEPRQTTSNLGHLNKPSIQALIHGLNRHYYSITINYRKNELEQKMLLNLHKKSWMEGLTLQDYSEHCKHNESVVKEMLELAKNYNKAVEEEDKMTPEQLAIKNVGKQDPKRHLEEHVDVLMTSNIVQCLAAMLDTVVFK
# TbMetRS inhib = T. brucei MetRS inhibitors, primary screen, biochemical, luminescence; methionyl-tRNA synthetase (Trypanosoma brucei brucei); purified T. brucei MetRS, ATP depletion, Kinase-Glo luminescence; inhibition, % at 11.9 µM; actives 0.4% (n = 360,000); AID 624268, 2012;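 active = inhibition above a per-plate cutoff of the control wells' mean inhibition plus 3 SD, cut at about 5.5% in these data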;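 note: 0% = DMSO wells median and 100% = median of wells with control inhibitor compound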
#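 Test system: purified T. brucei MetRS enzyme. Also added: ATP, methionine and E. coli bulk tRNA substrates. Compound: 11.9 µM single point. Schedule: 15 min enzyme-compound preincubation, 2 h reaction, 10 min detection, 25 °C. Signal: luciferase luminescence of residual ATP, Kinase-Glo. Evaluation: percent inhibition versus plate control medians. Controls: DMSO wells, low control.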
# PREPL inhibitor = PREPL enzyme inhibitors, primary screen, biochemical, fluorescence polarization. Prolyl endopeptidase-like (Homo sapiens), Q4J6C6. recombinant PREPL, fluorescence polarization activity-based probe. inhibition, % at 5.96 µM. actives 0.68% (n = 320,000). AID 2751, 2010; in the data active = inhibition above about 43%;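 note: 0% = enzyme with DMSO and 100% = wells lacking enzyme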
# CSN deneddyl inh = inhibitors of CSN-mediated cullin deneddylation, primary screen, biochemical, fluorescence polarization, uHTS | COP9 signalosome complex subunit 5 (Homo sapiens), Q92905 | Purified CSN, SCF-Nedd8-OG deneddylation | inhibition, % at 12.5 µM | actives 0.38% (n = 360,000);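 active = pattern-corrected inhibition above about 35%, with an unprinted fluorescence ratio check between 0.5 and 1.5, limit read from the data, passing the limit was not always enough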;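 note: 0% = enzyme with substrate and 100% = substrate without enzyme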
#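 Detection – fluorescence polarization · System – HEK293T-derived human Csn5 enzyme · Controls – substrate-only high control, full reaction low control · Timing – 90 min, room temperature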
# Neddylation inh = inhibitors of cullin neddylation, primary screen, biochemical, TR-FRET, uHTS, NAE and Ubc12 | actives 0.58% (n = 360,000) | inhibition, % at 25 µM | NEDD8-conjugating enzyme Ubc12 (Homo sapiens) + NEDD8-activating enzyme E1 regulatory … | AID 651699, 2012; in the data active = inhibition above about 36%
# HNF4A DNA FP = change in binding of human HNF4A to DNA, primary screen, biochemical, fluorescence polarization, FITC-DNA. 1 h. activity change, % at 10 µM. actives 0.3% (n = 360,000); in the data active = activity change above about 30%, passing the limit was not always enough
# Numbers without * were called inactive; / = no result shown.
SMILES,Rpn11 inh,TbMetRS inhib,PREPL inhibitor,CSN deneddyl inh,Neddylation inh,HNF4A DNA FP
Cc1ccc2cc3cc(C(=O)NCCCN4CCCC4)oc3nc2c1,10,0,8,6,/,-2
Cn1cc(/C=N/Nc2ccccc2)c2ccccc21,5,0,7,1,27,0
COC(=O)N/N=C(\CCC(=O)O)c1cccs1,1,0,-6,90*,1,4
COc1cccc(/C=C2\SC(=S)N(C(Cc3ccccc3)C(=O)O)C2=O)c1 (centres undefined),-7,0,-3,-1,-17,54*
C#CCOCCOCCOCCNc1nc(N2CCN(C(=O)CCCCCCCCCCNC(=O)[C@H](CCCCN)n3cc(C[C@@H](C)CC)nn3)CC2)nc(N2CCN(C(=O)CCCCCCCCCCNC(=O)[C@@H]([C@H](C)O)n3cc(C)nn3)CC2)n1,38,0,35,66*,-1,65*
CC(C)Oc1cc(F)ccc1-c1cc(C(=O)NCCCn2ccnc2)[nH]n1,0,0,/,0,6,3
OC[C@@H]1CC[C@@H](Cc2ccc(-c3ccccc3)cc2)O1,-2,-2,/,5,0,1
O=C(CSc1nnc2scc(-c3ccccc3)n12)Nc1nsc(-c2ccc(Cl)cc2)n1,24,0,6,47*,-112,-7
Cc1cccc(NS(=O)(=O)c2ccc(-n3cccn3)cc2)c1C,-3,0,-12,-4,-2,-1
CCC(CO)Oc1cc(NCc2ccncc2)c2ncn(C(C)C)c2c1 (centres undefined),-5,0,3,-4,-1,-3
COCCNC(=O)C1CCCN(Cc2cccc(C(F)(F)F)c2)CC1 (centres undefined),-1,0,/,-2,4,0
CC(C)Cc1nc(N2CCN(C(=O)c3ccco3)CC2)c(C#N)c2c1CCCC2,4,0,25,-1,24,4
Cc1c(/C=C2\NC(=O)NC2=O)c2ccccc2n1C,-1,0,3,1,-4,-4
CN1CCN(C(=O)CCCOc2ccc(Cl)cc2Cl)CC1,-9,2,-3,-2,2,5
COC(=O)c1ccc(Nc2cc(C)nc(-c3ccccc3O)n2)cc1,-2,0,5,2,-159,37*
CCOC(=O)c1c(Nc2ccc(Cl)cc2)sc(/C=C2\C=Nc3ccccc32)c1O,/,0,15,18,7,45*
CSc1ccc(C2NC(=O)c3c(sc4c3CCN(C)C4)N2)cc1 (centres undefined),/,0,4,46*,-51,54
O=c1[nH]c2ccccc2nc1/C=C/c1ccccc1,-1,0,-2,-6,42*,-1
COc1cccc(-c2csc(N3CCN(CC(=O)Nc4ccc5c(c4)OCO5)CC3)n2)c1,12,-1,55*,-3,-7,6
O=C(c1ccc(Br)o1)N1CCC(Cc2ccccc2)CC1,-8,0,5,93*,0,5
